Source: ChEMBL document CHEMBL4038327, “Inhibitory Kappa B Kinase α (IKKα) Inhibitors That Recapitulate Their Selectivity in Cells against Isoform-Related Biomarkers” (J Med Chem, 2017)

How the values were obtained:
[1] = target: T1, Inhibitor of nuclear factor kappa-B kinase subunit beta (Homo sapiens, UniProt O14920); assay: Inhibition of IKKbeta in human U2OS cells assessed as TNFalpha induced IkBalpha degradation at 100 uM preincubated for 1 hr followed by TNFalpha stimulation for 30 mins by Western blot analysis; assay type: cell-based; details: 0.5 h
T1 sequence (O14920 whole entry): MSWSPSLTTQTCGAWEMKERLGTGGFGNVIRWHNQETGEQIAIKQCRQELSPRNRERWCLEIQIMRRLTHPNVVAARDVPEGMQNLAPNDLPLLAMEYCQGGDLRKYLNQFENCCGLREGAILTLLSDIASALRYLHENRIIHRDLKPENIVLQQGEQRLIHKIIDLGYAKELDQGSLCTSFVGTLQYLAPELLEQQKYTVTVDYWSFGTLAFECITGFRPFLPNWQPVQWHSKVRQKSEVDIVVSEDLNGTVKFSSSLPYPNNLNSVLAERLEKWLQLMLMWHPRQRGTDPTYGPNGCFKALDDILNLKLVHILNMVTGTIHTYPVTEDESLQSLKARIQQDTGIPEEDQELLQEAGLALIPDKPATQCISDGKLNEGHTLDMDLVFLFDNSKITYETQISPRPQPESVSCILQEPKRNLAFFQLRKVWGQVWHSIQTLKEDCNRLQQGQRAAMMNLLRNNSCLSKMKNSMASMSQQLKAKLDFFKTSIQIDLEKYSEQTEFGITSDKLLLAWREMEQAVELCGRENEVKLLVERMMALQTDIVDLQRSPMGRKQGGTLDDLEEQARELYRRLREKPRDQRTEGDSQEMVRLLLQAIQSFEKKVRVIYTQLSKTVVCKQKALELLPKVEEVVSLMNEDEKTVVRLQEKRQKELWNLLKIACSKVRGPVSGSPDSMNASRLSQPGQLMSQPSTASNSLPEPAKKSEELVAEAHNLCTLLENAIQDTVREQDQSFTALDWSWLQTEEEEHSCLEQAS
In short: (§1)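 U2OS cells were grown in McCoy's 5A medium at 37 °C under 5% CO2 and made quiescent by 24 h serum deprivation. They were then pretreated with compound before agonist stimulation in serum-free medium. Phospho-p100, IκBα levels and phospho-p65 (Ser536) were assessed by Western blot.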

[2] = target: T1, Inhibitor of nuclear factor kappa-B kinase subunit beta; assay: Inhibition of IKKbeta in human U2OS cells assessed as decrease in TNFalpha induced p65 phosphorylation at ser536 residues at 100 uM preincubated for 1 hr followed by TNFalpha stimulation for 30 mins by Western blot analysis; assay type: cell-based; details: 0.5 h; in short: as §1
[3] = target: T2, Inhibitor of nuclear factor kappa-B kinase subunit alpha (Homo sapiens) (UniProt O15111); assay: (§2) Inhibition of IKKalpha in human U2OS cells assessed as decrease in FCS induced p100 phosphorylation at ser866/870 residues preincubated for 1 hr followed by FCS stimulation for 4 hrs by Western blot analysis; assay type: cell-based; in short: as §1
T2 sequence (whole entry): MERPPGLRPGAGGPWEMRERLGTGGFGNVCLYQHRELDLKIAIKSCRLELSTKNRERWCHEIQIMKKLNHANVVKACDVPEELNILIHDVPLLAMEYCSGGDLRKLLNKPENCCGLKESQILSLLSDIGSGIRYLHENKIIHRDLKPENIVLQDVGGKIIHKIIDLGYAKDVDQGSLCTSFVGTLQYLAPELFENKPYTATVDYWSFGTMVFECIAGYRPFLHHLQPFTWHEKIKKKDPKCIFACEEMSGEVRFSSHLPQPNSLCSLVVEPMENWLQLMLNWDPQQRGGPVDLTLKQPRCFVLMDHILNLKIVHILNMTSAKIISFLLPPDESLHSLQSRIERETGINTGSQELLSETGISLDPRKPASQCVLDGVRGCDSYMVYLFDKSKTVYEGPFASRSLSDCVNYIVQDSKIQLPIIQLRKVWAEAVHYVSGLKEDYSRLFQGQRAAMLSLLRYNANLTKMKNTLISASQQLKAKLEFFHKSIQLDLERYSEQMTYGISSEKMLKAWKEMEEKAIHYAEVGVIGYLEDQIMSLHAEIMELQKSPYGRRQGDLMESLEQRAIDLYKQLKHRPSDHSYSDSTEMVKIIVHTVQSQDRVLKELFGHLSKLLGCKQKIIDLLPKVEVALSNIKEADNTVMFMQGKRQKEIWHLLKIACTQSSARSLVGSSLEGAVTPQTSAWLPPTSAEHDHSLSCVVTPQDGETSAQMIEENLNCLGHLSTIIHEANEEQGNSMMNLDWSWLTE

[4] = target: T3, Inhibitor of nuclear factor kappa-B kinase subunit alpha (Homo sapiens, UniProt O15111); assay: as §2; assay type: cell-based; in short: as §1
T3 sequence (O15111 whole entry): T2 sequence (whole entry)

[5] = target: T4, Inhibitor of nuclear factor kappa-B kinase subunit alpha (Mus musculus) (UniProt Q60680); assay: Inhibition of IKKalpha in IKKbeta knockout mouse embryonic fibroblast cells harboring Adv.NF-kB.luc assessed as IL-1beta induced NF-kB transcriptional activation at 100 uM pretreated for 1 hr followed by IL-1beta stimulation for 6 hrs by luciferase reporter gene assay relative to control; design: scale not given: the % may be the effect or the level left
T4 sequence (whole entry): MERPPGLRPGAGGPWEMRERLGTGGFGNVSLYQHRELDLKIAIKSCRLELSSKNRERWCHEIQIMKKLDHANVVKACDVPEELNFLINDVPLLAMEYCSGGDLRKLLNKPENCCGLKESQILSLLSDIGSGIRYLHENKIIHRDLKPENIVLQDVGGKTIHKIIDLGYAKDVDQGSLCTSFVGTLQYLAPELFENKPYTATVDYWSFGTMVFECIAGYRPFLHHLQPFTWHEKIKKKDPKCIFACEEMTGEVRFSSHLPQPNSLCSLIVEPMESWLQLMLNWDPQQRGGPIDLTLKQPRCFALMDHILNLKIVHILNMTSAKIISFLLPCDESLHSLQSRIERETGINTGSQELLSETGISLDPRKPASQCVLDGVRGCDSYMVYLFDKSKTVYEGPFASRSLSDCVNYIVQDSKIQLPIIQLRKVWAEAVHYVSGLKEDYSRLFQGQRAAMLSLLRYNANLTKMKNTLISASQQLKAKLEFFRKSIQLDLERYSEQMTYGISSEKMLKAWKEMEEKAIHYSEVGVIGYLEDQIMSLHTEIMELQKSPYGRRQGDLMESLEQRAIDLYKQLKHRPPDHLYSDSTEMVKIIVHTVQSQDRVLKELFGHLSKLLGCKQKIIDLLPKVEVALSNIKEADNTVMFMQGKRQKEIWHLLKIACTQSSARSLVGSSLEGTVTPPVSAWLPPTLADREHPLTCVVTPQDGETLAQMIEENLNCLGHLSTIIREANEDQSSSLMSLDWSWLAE
In short: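 IKKβ knockout MEFs infected with Adv.NF-kB.luc (up to 300 pfu/cell, 24 h, 10% DMEM), replated and serum-starved 24 h. Pretreated 1 h with compound, then IL-1β (10 ng/mL) for 6 h. Lysis buffer contained 0.2 mM luciferin, and luminescence was read as RLU. Results are expressed as % of IL-1β + DMSO stimulation.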

[6] = target: T3, Inhibitor of nuclear factor kappa-B kinase subunit alpha; assay: Inhibition of recombinant human N-terminal GST-tagged IKKalpha (1 to 745 residues) expressed in baculovirus expression system using biotinylated IkBalpha as substrate after 60 mins by DELFIA
[7] = target: T1, Inhibitor of nuclear factor kappa-B kinase subunit beta; assay: Inhibition of recombinant full length human IKKbeta expressed in baculovirus infected sf9 insect cells using biotinylated IkBalpha as substrate after 60 mins by DELFIA
In short: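 Recombinant IKKβ (37 nM) was incubated with biotinylated IκB-α (Ser32) peptide (0.375 μM) and 40 μM ATP in Tris-HCl pH 7.5 with MgCl2, EDTA, DTT and BSA for 60 min at 30 °C. The reaction was quenched with EDTA and captured on streptavidin. Detection used anti-phospho-IκBα (Ser32/36) mAb plus Eu-anti-mouse IgG, read by time-resolved fluorescence (340/615 nm). Apparent Ki was obtained via Cheng–Prusoff, n=3.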

- inhibition (INH) [1]: Not Active
- inhibition (INH) [2]: Not Active
- inhibition [3]: Dose-dependent effect
- IC50 [4]: 13900 to 19100 nM
- Activity [5]: 18.8%
- Ki [6]: 650 nM
- Ki [7]: 2300 nM
SMILES: N#Cc1c[nH]c2nc(N)nc(-c3ccc(CO)cc3)c12
